# Bioassay records (PubChem)
# M4 PAM = human M4 muscarinic receptor positive allosteric modulators, primary screen, CHO-K1 cells, Fluo-8 calcium fluorescence | Muscarinic acetylcholine receptor M4 (Homo sapiens), P08173 | activation, % at 3 µM | CHO-K1 hM4/Gqi5, ACh EC20; 0% = ACh EC20, 100% = maximal ACh | 360,000 tested, 0.4% active | AID 624126, 2012;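 active = activation above its plate's cutoff, the mean activation of sample wells plus 3 SD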
# Target sequence (P08173 whole entry, looked up): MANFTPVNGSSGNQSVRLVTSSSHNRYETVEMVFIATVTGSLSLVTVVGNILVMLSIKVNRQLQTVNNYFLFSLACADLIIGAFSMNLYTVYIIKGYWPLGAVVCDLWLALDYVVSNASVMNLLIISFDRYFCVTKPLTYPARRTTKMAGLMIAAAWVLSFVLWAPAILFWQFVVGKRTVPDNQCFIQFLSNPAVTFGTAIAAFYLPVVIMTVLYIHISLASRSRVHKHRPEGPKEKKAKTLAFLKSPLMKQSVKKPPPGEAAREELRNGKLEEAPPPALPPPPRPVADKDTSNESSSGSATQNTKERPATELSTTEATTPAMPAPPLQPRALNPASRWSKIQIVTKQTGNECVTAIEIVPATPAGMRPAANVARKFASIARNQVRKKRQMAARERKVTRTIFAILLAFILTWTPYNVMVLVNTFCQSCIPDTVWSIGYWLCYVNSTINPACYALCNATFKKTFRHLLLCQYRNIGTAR
# CHRM4 antagonist = human M4 muscarinic receptor antagonists, primary screen, CHO cells, Fluo-8 calcium fluorescence | AID 624125, 2012 | CHO-hM4 cells, ACh EC80 | Muscarinic acetylcholine receptor M4 (Homo sapiens), P08173 | 360,000 tested, 0.73% active | inhibition, % at 3 µM;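 active = inhibition above its plate's cutoff, the mean inhibition of sample wells plus 3 SD, cut at about 27% in these data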;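 also: 0% = acetylcholine EC80 with DMSO and 100% = DMSO without agonist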
# M4 ag = human M4 muscarinic receptor agonists, primary screen, CHO-K1 cells, Fluo-8 calcium fluorescence. Muscarinic acetylcholine receptor M4 (Homo sapiens), P08173. CHO-K1 hM4/Gqi5; vehicle 0%, full acetylcholine response 100%. activation, % at 3 µM. 360,000 tested, 0.14% active;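 active = activation above the run mean over all test wells plus 3 SD, cut at about 32% in these data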;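 also: peak over basal fluorescence ratio per well then scaled between controls; 0% = DMSO wells and 100% = acetylcholine at EC100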
# CHRM5 agonist = human M5 muscarinic receptor agonists, primary screen, CHO-K1 cells, Fluo-8 calcium fluorescence; Muscarinic acetylcholine receptor M5 (Homo sapiens), P08912; activation, % at 3 µM; 360,000 tested, 0.19% active; CHO-K1 hM5 cells; 0% DMSO wells, 100% maximal acetylcholine response; AID 624037, 2012;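 active = activation above the run's mean over test compounds plus 3 SD, cut at about 23% in these data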;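 also: signal is peak over basal fluorescence ratio across the kinetic read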
# M5 antag = human M5 muscarinic receptor antagonists, primary screen, CHO cells, Fluo-8 calcium fluorescence; Muscarinic acetylcholine receptor M5 (Homo sapiens), P08912; CHO-hM5 cells, ACh EC80; inhibition, % at 3 µM; 360,000 tested, 0.59% active; AID 624040, 2012;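 active = inhibition above a per-plate cutoff, the mean of that plate's test compounds plus 3 SD, cut at about 27% in these data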;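 also: 0% = acetylcholine EC80 with DMSO and 100% = DMSO without agonist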
# CHRM5 PAM = human M5 muscarinic receptor positive allosteric modulators, primary screen, CHO-K1 cells, Fluo-8 calcium fluorescence. 360,000 tested, 0.3% active. CHO-K1 hM5, ACh EC20 PAM; 0% = ACh EC20, 100% = ACh EC100. activation, % at 3 µM. AID 624038, 2012;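 active = activation above the run cutoff, the mean activation of all test compounds plus 3 SD, cut at about 18% in these data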
#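 Test system: CHO-K1 hM5 cells / Doses: single-point, 3 µM nominal / Times: Post-acetylcholine fluorescence recording 140 s / Technique: Fluo-8 calcium fluorescence / Measure: Max/basal fluorescence ratio as % of EC20–EC100 ACh window / Benchmarks: low control EC20 acetylcholine (0%), high control EC100 acetylcholine (100%) / Replicates: one well per compound, no replicates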
# An asterisk follows results filed as active. Most compounds without a hit are left out; they make up all but 1.8% or so of the library.
SMILES,M4 PAM,CHRM4 antagonist,M4 ag,CHRM5 agonist,M5 antag,CHRM5 PAM
Cc1cc(C)n(-c2nc(NC(C)(C)C)nc(NC(C)(C)C)n2)n1,-3,0,0,-4,12,-2
O=C(Nc1ccc2cccnc2c1)c1ccc(Br)cc1,15*,-18,-2,1,9,1
CC(C)c1ccc(NS(=O)(=O)c2ccc(N3C(=O)CCC3=O)cc2)cc1,-51,11,21,6,27*,-23
C[C@@H]1CN([C@@H](C)CO)C(=O)c2cc(C#Cc3ccccc3)cnc2O[C@H]1CN(C)C(=O)c1ccccc1F,9,-15,4,0,-1,-2
COc1cc(NCc2ccccc2)c2ncn(Cc3ccccc3)c2c1,36*,-20,17,10,-24,22*
O=[N+]([O-])c1c(Nc2ccccc2O)cc(Cl)c2nonc12,-3,33*,-2,-11,21,8
CCCCn1c(N)c(N(CCC(C)C)C(=O)COC(=O)/C=C/c2ccc(F)cc2)c(=O)[nH]c1=O,3,-5,0,4,4,8
Brc1ccc(OCc2ccccc2)c(CNCc2ccncc2)c1,-14,29*,28,3,15,-23
O=C(COC(=O)c1cc(=O)c2ccccc2o1)NCc1ccc(Cl)cc1,-2,-6,0,1,6,-2
CCN(C(=O)COC(=O)c1c(-c2ccccc2)noc1C)C1CCS(=O)(=O)C1 (stereo not given),3,-1,0,-1,-4,5
Cc1cnc(NC(=O)CSc2nnc(-c3ccncc3)n2C2CCCCC2)s1,33*,-5,1,-1,-10,1
CC(C)C[C@H](N)c1nnc(S(=O)(=O)Cc2ccc(F)cc2)o1,-2,28*,1,0,3,1
Cn1c(=O)c2c(nc(N3CCCCC3)n2CCSc2nc3ccccc3s2)n(C)c1=O,38*,6,1,0,-5,0
CCCNC(=O)c1cc(C2CCCN(S(=O)(=O)c3cccs3)C2)on1 (stereo not given),-7,-2,4,3,2,-1
COc1ccc(-c2cn3cccnc3n2)cc1NC(=O)C1CC1,9,26*,1,-1,-3,19*
C=CC[C@@H](CC(=O)N[C@@H](CO)Cc1ccccc1)C(=O)N[C@H](C)COC(=O)[C@@H](CC=C)Cc1ccc(F)cc1,26*,5,2,3,5,5
CN1CCN(c2ccccc2NC(=O)C(Cc2ccccc2)n2cccc2)CC1 (stereo not given),-13,32*,6,-2,1,-3
CCCc1nc2cc(C)c(Br)c(C)n2c1Cc1ccc(OC)cc1C,-2,-6,1,1,-14,4
CCOc1ccc(NC(=O)Cn2nnc(-c3ccc(C(N)=O)cc3)n2)cc1S(=O)(=O)N1CCCC1,1,6,1,2,10,-6
O=C(NCCCN1CCOCC1)c1ccc(Sc2ccc(F)cc2)c([N+](=O)[O-])c1,-9,1,3,-6,-7,-1
O=C(N/N=C/c1ccc(F)cc1)c1ccc(OCc2ccccc2)cc1,-3,12,1,-2,1,-3
CSc1ccc(NC(=O)C2(C)CCN2C(=O)Cc2ccc(C(C)(C)C)cc2)cc1 (stereo not given),-7,10,4,2,2,-5
O=C(NCc1cccc(F)c1)c1cccc2c1C(=O)c1ccc(N3CCCC3)cc1S2(=O)=O,-16,13,80*,35*,17,-36
O=C(O)c1ccc(NC(C(=O)c2ccccc2)c2ccccc2)cc1 (stereo not given),7,-9,1,0,12,5
O=C(CNC(=O)c1ccc(Br)cc1)OCc1cc([N+](=O)[O-])cc2c1OCOC2,-6,-5,1,-2,7,-1
SMILES,M4 PAM,CHRM4 antagonist,M4 ag,CHRM5 agonist,M5 antag,CHRM5 PAM
Cc1csc(NC(=O)C2CCN(S(=O)(=O)c3ccc4c(c3)oc(=O)n4C)CC2)n1,1,-15,7,2,0,-4
CCOC(=O)N1CCC(N2CCN(C3CCCC3)C(CCO)C2)CC1 (stereo not given),-21,80*,1,-11,-3,-5
CSc1ncc(CN2CCN(CC=C(C)C)C(CCO)C2)cn1 (stereo not given),-5,1,1,-2,7,-4
CC(C)(C)c1ccc(C(=O)NCC2CCCN2S(=O)(=O)c2ccccc2)cc1 (stereo not given),4,-16,5,0,2,-8
COc1cc(Cn2c3ccc(NC(=O)CCc4ccccc4)cc3c(=O)n2C)ccc1F,-13,-1,10,3,-4,0
O=C(OCC(=O)N1N=C(c2ccc(Cl)cc2)CC1c1ccco1)c1cccnc1 (stereo not given),8,-5,1,6,-1,18*
CCOC(=O)CN(C(=O)CSc1nnc(CNc2ccc(F)cc2)o1)c1ccccc1,5,1,3,-2,-10,-3
COc1ccc(/C=N/NC(=O)CCn2cnc(-c3ccccc3)c2-c2ccccc2)cc1,7,85*,0,1,-3,-2
COc1ccccc1N1C(=O)c2ccc(C(=O)Nc3ccccc3O)cc2C1=O,12,30*,21,7,33*,4
O=C(CN1C(=O)c2ccccc2C1=O)OCC(=O)N1CCN(c2ccccc2)CC1,-7,1,12,4,17,-24
CC1CCc2c(sc3nc(C(C)(C)C)nc(N4CCN(C(=O)CCl)CC4)c23)C1 (stereo not given),-4,15,-1,-7,8,-8
Cc1ccccc1S(=O)(=O)NC1OC(=O)C(Cl)=C1Cl (stereo not given),1,-6,0,2,-7,2
Cn1c(SCC(=O)c2cc(Cl)c(Cl)s2)nnc1-c1ccco1,-8,2,1,6,-11,19*
CC(C)c1ccc(N2C(=O)CSC23C(=O)N2CCCc4cccc3c42)cc1 (stereo not given),-34,90*,-2,-11,48*,-23
CS(=O)(=O)c1nc(S(=O)(=O)c2ccc(Cl)cc2)c(NCCCn2ccnc2)s1,-10,-12,0,-10,-12,8
